Results on one molecule are retold here after ChEMBL document CHEMBL1817578, “2-({6-[(3R)-3-amino-3-methylpiperidine-1-yl]-1,3-dimethyl-2,4-dioxo-1,2,3,4-tetrahydro-5H-pyrrolo[3,2-d]pyrimidine-5-yl}methyl)-4-fluorobenzonitrile (DSR-12727): a potent, orally active dipeptidyl peptidase IV inhibitor without mechanism-based inactivation of CYP3A” (Bioorg Med Chem, 2011).

As a reminder, the IC50 is the concentration that inhibits the measured activity by half. The half-life is the time in which the quantity being followed falls by half. The Cmax is the highest concentration seen after dosing. Usually clearance stands for a measure of how efficiently the substance is removed, as volume per time. As a reminder, the solubility is how much of the substance goes into solution per volume.

In one data set the target is Dipeptidyl peptidase 4 (Homo sapiens, UniProt P27487). Description: Inhibition of DPP4 in human plasma assessed as formation of 7-amino-4-methylcoumarin from glycyl-L-proline 4-methylcoumaryl-7-amide by fluorescence assay.
Chain of Dipeptidyl peptidase 4 (P27487 whole entry): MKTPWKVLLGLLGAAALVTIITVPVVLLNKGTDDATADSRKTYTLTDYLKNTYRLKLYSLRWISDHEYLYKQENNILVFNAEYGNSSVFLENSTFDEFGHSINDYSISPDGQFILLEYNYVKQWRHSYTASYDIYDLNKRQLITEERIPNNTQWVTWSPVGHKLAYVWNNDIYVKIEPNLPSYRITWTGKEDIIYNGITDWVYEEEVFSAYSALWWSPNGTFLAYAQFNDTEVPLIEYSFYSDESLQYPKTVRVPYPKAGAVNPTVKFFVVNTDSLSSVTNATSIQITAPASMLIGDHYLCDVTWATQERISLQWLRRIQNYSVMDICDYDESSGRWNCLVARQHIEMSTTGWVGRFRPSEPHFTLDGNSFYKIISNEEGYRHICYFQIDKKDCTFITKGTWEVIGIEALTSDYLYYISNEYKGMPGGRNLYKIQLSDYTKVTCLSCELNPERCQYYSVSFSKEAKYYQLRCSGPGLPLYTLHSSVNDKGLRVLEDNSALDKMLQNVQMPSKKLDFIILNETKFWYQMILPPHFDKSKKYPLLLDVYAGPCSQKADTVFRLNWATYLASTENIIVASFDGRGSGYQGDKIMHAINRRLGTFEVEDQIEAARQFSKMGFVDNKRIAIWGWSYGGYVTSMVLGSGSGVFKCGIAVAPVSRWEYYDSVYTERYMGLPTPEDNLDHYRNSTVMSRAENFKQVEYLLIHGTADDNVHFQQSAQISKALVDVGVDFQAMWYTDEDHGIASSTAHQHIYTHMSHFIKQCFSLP
A further data set addresses Dipeptidyl peptidase 2 (Homo sapiens, UniProt Q9UHL4). Put plainly: Inhibition of DPP2.
Another data set addresses T1, Prolyl endopeptidase (Homo sapiens, UniProt P48147).
T1 sequence (P48147 whole entry): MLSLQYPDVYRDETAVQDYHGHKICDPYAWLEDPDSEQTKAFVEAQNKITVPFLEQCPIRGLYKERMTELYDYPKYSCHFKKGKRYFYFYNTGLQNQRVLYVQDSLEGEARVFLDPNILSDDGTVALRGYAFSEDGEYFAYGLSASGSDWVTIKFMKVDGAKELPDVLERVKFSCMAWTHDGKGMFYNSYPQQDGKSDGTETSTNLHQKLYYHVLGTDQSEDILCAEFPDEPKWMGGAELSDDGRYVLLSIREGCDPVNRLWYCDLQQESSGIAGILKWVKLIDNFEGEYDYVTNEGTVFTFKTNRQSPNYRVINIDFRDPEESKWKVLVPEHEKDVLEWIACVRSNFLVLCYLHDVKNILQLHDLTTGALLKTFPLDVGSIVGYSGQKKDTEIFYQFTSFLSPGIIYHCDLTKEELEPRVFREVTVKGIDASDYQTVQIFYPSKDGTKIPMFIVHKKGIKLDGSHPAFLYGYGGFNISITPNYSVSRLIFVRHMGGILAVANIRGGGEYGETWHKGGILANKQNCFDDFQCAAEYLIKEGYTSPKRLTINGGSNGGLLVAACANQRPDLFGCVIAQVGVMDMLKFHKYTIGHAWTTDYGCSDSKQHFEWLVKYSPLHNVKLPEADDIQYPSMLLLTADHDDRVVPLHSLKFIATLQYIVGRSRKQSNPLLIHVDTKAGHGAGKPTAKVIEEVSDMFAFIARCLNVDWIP
Put plainly: Inhibition of prolyl oligopeptidase.

Data set [1] concerns the target T2, Muscarinic acetylcholine receptor M4 (Homo sapiens, UniProt P08173).
T2 sequence (P08173 whole entry): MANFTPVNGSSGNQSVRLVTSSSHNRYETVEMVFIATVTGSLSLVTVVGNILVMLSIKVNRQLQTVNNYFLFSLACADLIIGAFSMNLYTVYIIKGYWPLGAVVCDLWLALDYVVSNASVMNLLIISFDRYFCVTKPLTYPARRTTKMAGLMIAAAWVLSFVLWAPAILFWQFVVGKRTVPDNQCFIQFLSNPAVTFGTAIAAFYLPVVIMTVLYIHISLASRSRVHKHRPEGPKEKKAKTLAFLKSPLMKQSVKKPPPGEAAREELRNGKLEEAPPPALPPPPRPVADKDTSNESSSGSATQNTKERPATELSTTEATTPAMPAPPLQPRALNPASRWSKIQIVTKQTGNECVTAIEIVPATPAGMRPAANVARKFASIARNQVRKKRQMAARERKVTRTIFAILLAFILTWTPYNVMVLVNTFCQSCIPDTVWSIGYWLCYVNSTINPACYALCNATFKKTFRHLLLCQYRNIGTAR
Description: Binding affinity to muscarinic receptor 4.

The target of a further data set is T3, Cytochrome P450 2C8 (Homo sapiens, UniProt P10632).
T3 sequence (P10632 whole entry): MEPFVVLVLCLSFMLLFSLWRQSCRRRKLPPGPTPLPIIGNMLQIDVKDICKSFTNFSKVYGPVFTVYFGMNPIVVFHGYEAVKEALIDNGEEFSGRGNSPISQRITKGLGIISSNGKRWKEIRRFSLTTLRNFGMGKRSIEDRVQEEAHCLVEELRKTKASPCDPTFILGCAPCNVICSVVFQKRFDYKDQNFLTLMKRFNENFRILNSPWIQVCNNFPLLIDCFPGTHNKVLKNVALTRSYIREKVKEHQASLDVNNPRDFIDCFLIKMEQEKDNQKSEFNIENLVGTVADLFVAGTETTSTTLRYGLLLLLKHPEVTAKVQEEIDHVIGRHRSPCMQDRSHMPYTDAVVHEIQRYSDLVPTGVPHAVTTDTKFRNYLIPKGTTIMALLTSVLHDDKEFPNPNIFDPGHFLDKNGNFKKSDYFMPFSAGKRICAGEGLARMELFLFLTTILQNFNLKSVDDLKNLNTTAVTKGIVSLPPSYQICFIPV
Put plainly: Inhibition of CYP2C8. In kind it is ADME.

A further data set addresses Cytochrome P450 3A4 (Homo sapiens, UniProt P08684). Description: Inhibition of CYP3A4. In kind it is ADME.
The next data set deals with Cytochrome P450 2D6 (Homo sapiens, UniProt P10635). Put plainly: Inhibition of CYP2D6. In kind it is ADME.
Chain of Cytochrome P450 2D6 (P10635 whole entry): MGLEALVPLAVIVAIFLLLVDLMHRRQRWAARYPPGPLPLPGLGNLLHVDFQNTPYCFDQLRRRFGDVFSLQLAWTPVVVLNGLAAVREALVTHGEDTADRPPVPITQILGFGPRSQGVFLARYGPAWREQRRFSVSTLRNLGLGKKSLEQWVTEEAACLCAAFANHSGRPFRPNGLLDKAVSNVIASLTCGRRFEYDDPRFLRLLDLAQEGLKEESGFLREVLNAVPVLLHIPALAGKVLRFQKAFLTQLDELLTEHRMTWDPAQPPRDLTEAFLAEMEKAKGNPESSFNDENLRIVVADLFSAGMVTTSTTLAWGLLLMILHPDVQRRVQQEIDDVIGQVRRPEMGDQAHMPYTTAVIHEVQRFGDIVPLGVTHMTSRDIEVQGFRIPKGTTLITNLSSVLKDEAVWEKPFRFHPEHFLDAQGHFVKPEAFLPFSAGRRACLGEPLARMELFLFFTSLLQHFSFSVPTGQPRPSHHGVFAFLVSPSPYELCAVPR
Data set [2] is described as follows: Volume of distribution at steady state in rat at 1 mg/kg, iv. More on the design: dose 1 mg/kg, route intravenous. The conditions noted are these: in vivo, read-out: Vdss. In kind it is ADME, organism-based.
Data set [3] is described as follows: Half life in rat at 1 mg/kg, iv. In kind it is ADME, organism-based. The arrangement: dose 1 mg/kg, route intravenous. Particulars: in vivo.
Data set [4] is described as follows: Half life in rat at 3 mg/kg, po. More on the design: dose 3 mg/kg, route oral. Particulars: in vivo. In kind it is ADME, organism-based.
Data set [5] is described as follows: Cmax in dog at 3 mg/kg, po. In kind it is ADME, organism-based, Canis lupus familiaris. More on the design: dose 3 mg/kg, route oral. Particulars: in vivo.
Data set [6] in a line: Half life in dog at 3 mg/kg, po. In kind it is ADME, organism-based, Canis lupus familiaris. More on the design: dose 3 mg/kg, route oral. Particulars: in vivo.
Data set [7] can be described thus: Clearance in monkey at 1 mg/kg, iv. The conditions noted are these: rhesus monkey, in vivo. More on the design: dose 1 mg/kg, route intravenous. In kind it is ADME, organism-based, Macaca mulatta.
Data set [8] is described as follows: Half life in monkey at 1 mg/kg, iv. More on the design: dose 1 mg/kg, route intravenous. In kind it is ADME, organism-based, Macaca mulatta. Particulars: rhesus monkey, in vivo.
A short description of data set [9]: Cmax in monkey at 3 mg/kg, po. In kind it is ADME, organism-based, Macaca mulatta. The arrangement: dose 3 mg/kg, route oral. The conditions noted are these: rhesus monkey, in vivo.
Data set [10] is described as follows: Plasma protein binding in human. In kind it is ADME, cell-free. The conditions noted are these: read-out: PPB (converted).
Data set [11] is described as follows: Solubility of the compound in buffered water at pH 1.2 to 6.8. In kind it is physicochemical. The procedure, abridged: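 Free amine form dissolved in buffered water at pH 1.2, 5.5 and 6.8.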
The next data set deals with Salmonella typhimurium. Description: Genotoxicity in Salmonella Typhimurium by Ames test. In kind it is toxicity, organism-based. The conditions noted are these: salmonella enterica subsp. enterica serovar typhimurium.

Some results are limits rather than exact numbers.

Chain of Cytochrome P450 3A4 (P08684 whole entry): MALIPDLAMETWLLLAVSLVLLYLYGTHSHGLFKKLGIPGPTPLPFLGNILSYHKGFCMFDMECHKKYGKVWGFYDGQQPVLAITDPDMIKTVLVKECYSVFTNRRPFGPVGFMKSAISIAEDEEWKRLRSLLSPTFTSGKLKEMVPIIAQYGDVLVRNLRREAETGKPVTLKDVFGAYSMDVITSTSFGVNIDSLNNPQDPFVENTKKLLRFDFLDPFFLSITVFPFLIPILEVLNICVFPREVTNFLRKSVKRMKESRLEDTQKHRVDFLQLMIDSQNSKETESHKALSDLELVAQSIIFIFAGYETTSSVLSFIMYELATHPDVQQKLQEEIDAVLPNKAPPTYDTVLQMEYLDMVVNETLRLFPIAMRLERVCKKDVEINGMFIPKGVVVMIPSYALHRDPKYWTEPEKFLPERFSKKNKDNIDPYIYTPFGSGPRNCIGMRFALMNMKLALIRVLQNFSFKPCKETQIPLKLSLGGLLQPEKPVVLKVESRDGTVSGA

In the case of `Cn1c(=O)c2c(cc(N3CCC[C@@](C)(N)C3)n2Cc2cc(F)ccc2C#N)n(C)c1=O`, the IC50 is 0.0011 µM at Dipeptidyl peptidase 4; above 50 µM on Dipeptidyl peptidase 2; above 50 µM against Prolyl endopeptidase; above 10 µM in [1]; above 50 µM at Cytochrome P450 2C8; above 50 µM against Cytochrome P450 3A4. For the same molecule, at Cytochrome P450 2D6, the midpoint of inhibition, the IC50, lay at 38 µM. Further, the Vd in data set [2] is 6.5 L/kg. The half-life in [3] is 4.1 h; in data set [4] it was 3.3 h; in data set [6], 3.9 h; in data set [8] it was 4.8 h. For the same molecule, the figures for the Cmax in [5] and in [9] were 245 ng/mL and 77 ng/mL, respectively. This molecule displayed a clearance in data set [7] of 38 mL/min/kg. Besides, the fraction unbound in [10] was 0.27. For the same molecule, the solubility in data set [11] was above 1000 µg/mL. Besides, in the data set on Salmonella typhimurium, the Activity entry is “Non-toxic”.
